Data from ChEMBL document CHEMBL1127811, “Inhibitors of cholesterol biosynthesis. 2. Hypocholesterolemic and antioxidant activities of benzopyran and tetrahydronaphthalene analogues of the tocotrienols” (J Med Chem, 1994).

Key:
HepG2 = experiment: In vitro inhibition of cholesterol biosynthesis in Hep G2 cells; assay type: functional, Homo sapiens; parameters: concentration or dose not given beside the values
In short: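 HepG2 human hepatoma cells incubated 4 h with compound at 10 μM, DMSO vehicle controls. Mean % inhibition vs controls, SD ≤ ±10%, n ≥ 8.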

[1] = LDL oxidation assay as spectrophotometric determination of TBARS; assay type: functional
In short: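 LDL (0.5 mg/mL protein stock) in saline/20 mM HEPES with drug in ethanol, oxidised by CuSO4 (4 × 10⁻⁴ M stock), 37 °C, 5 h, in duplicate. Stopped with EDTA; TCA/TBA added, boiled 30 min, A535 read. Malonaldehyde equivalents from tetramethoxypropane standard curve. IC50 = concentration inhibiting 50% TBARS vs ethanol controls.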

[2] = molecular target: T1, 3-hydroxy-3-methylglutaryl-coenzyme A reductase (Homo sapiens) (UniProt P04035); experiment: In vitro suppression of HMG-CoA reductase (HMGR) in Hep G2 cells; assay type: cell-based; parameters: concentration or dose not given beside the values; conditions: HepG2, concentration not given here
T1 sequence (whole entry): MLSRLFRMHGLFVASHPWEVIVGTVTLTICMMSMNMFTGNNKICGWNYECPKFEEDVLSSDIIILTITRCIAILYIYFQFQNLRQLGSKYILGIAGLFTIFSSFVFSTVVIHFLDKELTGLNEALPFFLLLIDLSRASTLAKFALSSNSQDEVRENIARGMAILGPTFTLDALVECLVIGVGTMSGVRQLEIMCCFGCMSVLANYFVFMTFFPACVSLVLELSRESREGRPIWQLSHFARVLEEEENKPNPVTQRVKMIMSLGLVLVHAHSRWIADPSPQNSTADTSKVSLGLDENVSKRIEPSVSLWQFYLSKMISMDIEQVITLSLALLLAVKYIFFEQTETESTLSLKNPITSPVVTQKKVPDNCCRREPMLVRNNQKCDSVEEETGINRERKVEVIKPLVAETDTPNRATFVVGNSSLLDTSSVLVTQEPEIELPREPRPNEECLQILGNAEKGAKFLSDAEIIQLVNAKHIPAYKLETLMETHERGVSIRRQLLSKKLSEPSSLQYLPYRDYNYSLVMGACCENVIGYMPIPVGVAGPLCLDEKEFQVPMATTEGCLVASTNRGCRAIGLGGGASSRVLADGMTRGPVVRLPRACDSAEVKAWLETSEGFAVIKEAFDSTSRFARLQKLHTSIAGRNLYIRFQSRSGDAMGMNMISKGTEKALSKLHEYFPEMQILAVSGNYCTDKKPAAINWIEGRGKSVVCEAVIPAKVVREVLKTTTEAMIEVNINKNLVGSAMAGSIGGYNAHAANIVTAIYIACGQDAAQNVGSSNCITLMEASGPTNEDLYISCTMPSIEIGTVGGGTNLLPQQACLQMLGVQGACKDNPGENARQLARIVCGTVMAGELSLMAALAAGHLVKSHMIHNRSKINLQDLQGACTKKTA
In short: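 HepG2 cells treated 4 h with compound at 10 μM, DMSO vehicle controls. HMG-CoA reductase activity assayed in microsomal fraction isolated at end of incubation. Mean % suppression vs controls, SD ≤ ±10%, n ≥ 8.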

[3] = Compound oxidation potential using cyclic voltametry; assay type: ADME
Gallus gallus [4] = species on record: Gallus gallus; experiment: (§1) Hypocholesterolemic activity in 6-week old male mormocholesterolemic chickens using experiment 4; assay type: functional
In short: (§2)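 Male chickens, 6 weeks old. Test compound mixed at 50 ppm into a corn-soybean control diet; controls get the diet alone. After the feeding period, birds are fasted 36 h and refed 48 h before sacrifice. Serum total, LDL and HDL cholesterol (mg/100 mL) and triglycerides measured; expressed as mean ± SD and percent of control, n = 6–12 per group.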

Gallus gallus [5] = species on record: Gallus gallus; experiment: Ratio of HDL/total cholesterol value; assay type: functional
In short: (§3)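 Six-week-old male chickens fed corn-soybean control diet with test compound at 50 ppm. Birds fasted 36 h, then refed 48 h before sacrifice. Serum total, LDL and HDL cholesterol and triglycerides measured (mg/100 mL), HDL/total ratio computed. Means ± SD, n = 6–12 per group, also as % of control. Significance p < 0.01 within each study.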

Gallus gallus [6] = species on record: Gallus gallus; experiment: as §1; assay type: functional; in short: as §3; remark: listed apart in the source
Gallus gallus [7] = species on record: Gallus gallus; experiment: (§4) Hypocholesterolemic activity in 6-week old male mormocholesterolemic chickens using experiment 3; assay type: functional; in short: as §3
Gallus gallus [8] = species on record: Gallus gallus; experiment: as §4; assay type: functional; in short: as §2; remark: listed apart in the source

Compound | Inhibition (HepG2) [%] | inhibition [2] [%] | other results
CC(C)=CCC/C(C)=C/CCC1(C)CCc2c(O)cc(N3CCCC3)cc2O1 (stereo not given) | 54 |  | IC50 [1]: 4 µM
CC(C)=CCC/C(C)=C/CC/C(C)=C/CCC1Oc2c(cc(O)c(C)c2C)C(=O)/C1=N\O (stereo not given) | 84 |  | 
CC(C)=CCC/C(C)=C/CC/C(C)=C/CCC1(C)CCc2c(cc(C)c(O)c2C)O1 (stereo not given) | 42 | 40 | IC50 [1]: > 10 µM; Potential [3]: 1.06
CC(C)=CCC/C(C)=C/CC/C(C)=C/CCc1cc(=O)c2cc(O)c(C)c(C)c2o1 | 71 |  | 
CC(C)=CCC/C(C)=C\CCC1(C)CCc2cc(O)ccc2O1 (stereo not given) | 55 | 39 | LDL cholesterol (Gallus gallus [4]): 39 mg 100ml-1; Ratio (Gallus gallus [5]): 0.66; IC50 [1]: 2 µM; HDL cholesterol (Gallus gallus [6]): 94 mg 100ml-1; Total cholesterol (Gallus gallus [6]): 142 mg 100ml-1; Triglycerides (Gallus gallus [6]): 67 mg 100ml-1
CC(C)=CCC/C(C)=C/CC/C(C)=C/CCC1(C)CCc2c(O)cccc2O1 (stereo not given) | 62 |  | Potential [3]: 1.27
CC(C)=CCC/C(C)=C/CC/C(C)=C/CC/C(C)=C/CCC1(C)CCc2cc(O)c(C)c(C)c2O1 (stereo not given) | 0 |  | 
CCCCC/C=C\C/C=C\CCCCCCCC1(C)CCc2cc(O)c(C)c(C)c2O1 (stereo not given) | 18 |  | 
CC(C)=CCC/C(C)=C/CC/C(C)=C/CCC1(C)CCc2cc(C)c(C)cc2O1 (stereo not given) | 33 |  | 
CC(C)=CCC/C(C)=C/CCC1(C)CCc2cc(O)ccc2O1 (stereo not given) | 48 | 52 | LDL cholesterol (Gallus gallus [4]): 33 mg 100ml-1; Ratio (Gallus gallus [5]): 0.72; IC50 [1]: 2 µM; HDL cholesterol (Gallus gallus [6]): 93 mg 100ml-1; Total cholesterol (Gallus gallus [6]): 130 mg 100ml-1; Triglycerides (Gallus gallus [6]): 73 mg 100ml-1
CC(C)=CCC/C(C)=C/CC/C(C)=C/CCC1(C)CCc2ccc(O)c(O)c2O1 (stereo not given) | 27 |  | Potential [3]: 1.26
C/C(=C\CCC1(C)CCc2cc(O)c(F)cc2O1)CO (stereo not given) | 15 |  | IC50 [1]: > 10 µM
CC(C)=CCC/C(C)=C/CCC#CCCC1(C)CCc2cc(O)c(C)c(C)c2O1 (stereo not given) | 81 | 46 | 
CCCCC/C=C/C/C=C/CCCCCCCC1(C)CCc2cc(O)c(C)c(C)c2O1 (stereo not given) | 17 |  | 
CC(C)=CCC/C(C)=C/CC/C=C/CCC1(C)CCc2cc(O)c(C)c(C)c2O1 (stereo not given) | 68 |  | 
CCCCCCCC/C=C/CCCCCCCC1(C)CCc2cc(O)c(C)c(C)c2O1 (stereo not given) | 10 |  | 
CC(C)=CCC/C(C)=C/CC/C(C)=C/CCC1(C)CCc2cc(O)c3ccccc3c2O1 (stereo not given) | 57 | 57 | Ratio (Gallus gallus [5]): 0.61; Potential [3]: 0.8; HDL cholesterol (Gallus gallus [7]): 97 mg 100ml-1; Total cholesterol (Gallus gallus [7]): 160 mg 100ml-1; Triglycerides (Gallus gallus [7]): 81 mg 100ml-1; LDL cholesterol (Gallus gallus [8]): 61 mg 100ml-1
CC(C)=CCC/C(C)=C/CC/C(C)=C/CCC1(C)C=Cc2cc(O)c(C)c(C)c2O1 (stereo not given) | 69 |  | Potential [3]: 0.92
CC(C)=CCC/C(C)=C/CC/C=C\CCC1(C)CCc2cc(O)c(C)c(C)c2O1 (stereo not given) | 81 | 45 | 
